Experimental data as given in ChEMBL document CHEMBL1128674, “Evaluation of physicochemical parameters important to the oral bioavailability of peptide-like compounds: implications for the synthesis of renin inhibitors” (J Med Chem, 1995).

Assays:
[1] = Partition coefficient (logP); assay type: physicochemical; details: octanol/water
Outline: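 Log P obtained by a correlation method at pH 6.5.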

[2] = Acid dissociation constant of the compound; assay type: ADME

Compound | logP [1] | pKa [2]
CC(C)C[C@H](O)[C@H](O)[C@H](CC1CCCCC1)NC(=O)C[C@@H](NC(=O)OC(C)(C)C)C(=O)O | 2.06 | 4.7
CC(C)C[C@H](O)[C@H](O)[C@@H](N)CC1CCCCC1 | 1.86 | 
CC(C)C[C@H](O)[C@H](O)[C@H](CC1CCCCC1)NC(=O)[C@H](Cc1csc(N)n1)NC(=O)[C@H](Cc1ccccc1)NS(=O)(=O)N1CCN(C(=O)CCC(=O)O)CC1 | 2.03 | 5.9
CC(C)C[C@H](O)[C@H](O)[C@H](CC1CCCCC1)NC(=O)[C@H](Cc1csc(N)n1)NC(=O)[C@H](Cc1ccccc1)NS(=O)(=O)N1CCOCC1 | 3.01 | 

Next, values leading:

logP [1] | pKa [2] | Compound
1.52 | 7.5 | CC(C)C[C@H](O)[C@H](O)[C@H](CC1CCCCC1)NC(=O)CN
3.61 |  | CC(C)C[C@H](O)[C@H](O)[C@H](CC1CCCCC1)NC(=O)/C=C/c1ccccc1
4.9 |  | CCCC[C@H](NC(=O)[C@H](Cc1ccccc1)n1cccc1)C(=O)N[C@@H](CC1CCCCC1)[C@@H](O)[C@@H](O)CC(C)C
4.66 |  | CC(C)C[C@H](O)[C@H](O)[C@H](CC1CCCCC1)NC(=O)CCCCCc1ccccc1
